TDP2 absorb – blocks human TDP2 phosphodiesterase activity; O95551; recombinant TDP2, T5PNP hydrolysis, p-nitrophenol absorbance 415 nm; inhibition, % at 12.8 µM; 370,000 compounds, 0.34% hits; AID 720702;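 active = inhibition above the mean of all tested compounds plus 3 SD, set per campaign, cut at about 25% in these data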;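 note: 0% = DMSO with enzyme and 100% = buffer with substrate but no TDP2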
Target sequence (O95551 whole entry, looked up): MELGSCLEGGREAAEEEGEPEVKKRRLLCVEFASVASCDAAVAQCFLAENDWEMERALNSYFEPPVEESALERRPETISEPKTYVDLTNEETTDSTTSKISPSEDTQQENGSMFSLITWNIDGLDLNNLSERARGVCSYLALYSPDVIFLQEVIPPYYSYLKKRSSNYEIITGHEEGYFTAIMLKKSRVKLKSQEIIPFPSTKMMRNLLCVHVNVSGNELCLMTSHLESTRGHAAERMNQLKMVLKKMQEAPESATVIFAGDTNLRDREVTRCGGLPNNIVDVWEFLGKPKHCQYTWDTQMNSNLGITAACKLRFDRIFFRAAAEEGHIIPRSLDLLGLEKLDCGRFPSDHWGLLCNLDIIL
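Evaluation: % inhibition relative to enzyme-containing and enzyme-free wells. Material: recombinant human TDP2. Benchmarks: enzyme-free and DMSO wells. Timing: enzyme reaction with compound for 2 h at 37 °C. Compound dosing: 12.8 µM only. Measured by: p-Nitrophenol epi absorbance. Reagent: T5PNP substrate at 5 mM, a TopII-DNA adduct mimic. Replication: single well per compound.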
Rin1-Abl PPI inh – inhibitors of human Rin1-Abl protein interaction; inhibition, % at 7.35 µM; 360,000 compounds, 0.4% hits; TR-FRET Rin1/Abl binding, biochemical; in the data active = inhibition above about 5%, passing the limit was not always enough
LEDGF integ inh – blocks HIV-1 LEDGF/p75-dependent DNA integration. 370,000 compounds, 0.64% hits. inhibition, % at 3.7 µM. TR-FRET IN-LEDGF/p75 DNA integration, Eu/Cy5;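 active = inhibition above the screen-wide mean plus 3 SD, cut at about 13% in these data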;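 note: signal is the Cy5 over europium emission ratio at 671 and 618 nm; 0% = plate median of compound wells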
MBD2 DNA inh – blocks human MBD2 binding to methylated DNA. 370,000 compounds, 0.31% hits. TR-FRET, MBD2 binding to methylated oligonucleotide. AID 686964. inhibition, % at 4.4 µM. Q9UBB5; in the data active = inhibition above about 13%
UHRF1 MBD2 ctr – UHRF1 methyl-DNA binding inhibition; inhibition, % at 4.4 µM; Q96T88; 370,000 compounds, 0.75% hits; UHRF1 binding to methylated oligo, TR-FRET; in the data active = inhibition above about 21%;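 note: UHRF1 SRA domain binding a hemimethylated CpG hairpin DNA probe; 0% = median of test compound wells and 100% = reference inhibitor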
IN multimer up – HIV-1 integrase multimerization activation, counter-screen; shares compounds with LEDGF integ inh; 2,000 compounds, 17% hits; TR-FRET HIV-1 integrase multimerization, biochemical; activation, % at 7.7 µM; in the data active = activation above about 8.9%
TRFRET interf – TR-FRET optical interference, LEDGF/p75 integration counter-screen | inhibition, % at 7.7 µM | AID 1053135 | TR-FRET optical interference counterscreen, HIV-1 IN multimerization | shares compounds with LEDGF integ inh | 2,000 tested, under 10 active;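 active = inhibition above the mean over all tested compounds plus 3 SD, which no compound reached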;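 note: 0% = integrase with antibodies and DMSO and 100% = antibodies without integrase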
IN-LEDGF confirm – confirmation of HIV-1 LEDGF/p75-dependent integration inhibitors. shares compounds with LEDGF integ inh. TR-FRET LEDGF/p75-dependent HIV-1 integration, biochemical. inhibition, % at 3.7 µM. 2,000 compounds, 36% hits. AID 1053136; in the data active = inhibition above about 14%
Starred values were filed as active, the others as inactive; . = no result given. Hits are enriched below; roughly 1.9% of the tested compounds scored in any of these assays.

SMILES	TDP2 absorb	Rin1-Abl PPI inh	LEDGF integ inh	MBD2 DNA inh	UHRF1 MBD2 ctr	IN multimer up	TRFRET interf	IN-LEDGF confirm
Clc1cccc(Oc2cnns2)c1Cl	6	-3	17*	1	3	2	-7	-5
CC(=C1N=C(c2ccccc2)OC1=O)c1cccs1	3	.	19*	1	4	0	0	-2
COC(=O)C1=C(N)N(c2ccccc2C(F)(F)F)C2=C(C(=O)CCC2)C1c1ccc2c(c1)OCO2 (configuration not stated)	4	0	33*	1	-3	0	-1	-8
CCOC(=O)C1=C(O)/C(=C/c2ccc(CNC(=O)C(=O)Nc3ccc(C)cc3)o2)N=C1C	-16	-1	35*	0	8	1	-3	11
O=C(Nc1ccc(N2CCOCC2)cc1)c1ccc2nc(-c3ccco3)c(-c3ccco3)nc2c1	-4	-5	-2	2	-3	.	.	.
COc1ccc(NC(=O)C(c2cccc3ccccc23)n2c(=O)c(-c3ccco3)nc3ccccc32)cc1 (configuration not stated)	-2	.	-2	-1	-3	.	.	.
O=C1NC2(CCCCCC2)C(=O)N1Cc1ccccc1Cl	1	0	28*	6	2	-1	3	-7
Cc1ccc(S(=O)(=O)c2nnn3c2nc(N2CCOCC2)c2ccccc23)cc1C	-3	2	2	-1	0	.	.	.
COc1ccc(C2C(C(=O)c3ccco3)=C(O)C(=O)N2CC2CCCO2)cc1OC (configuration not stated)	12	-3	6	-1	-8	.	.	.
CCCCNC(=O)C1c2ccccc2OCC(=O)N1Cc1ccco1 (configuration not stated)	4	.	-5	1	0	.	.	.
CCOC(=O)Cn1cc(CN2C(C(=O)OC)CN(C3CC3)CCS2(=O)=O)nn1 (configuration not stated)	5	.	-5	9	15	.	.	.
O=C(Nc1scc(-c2ccccc2)c1C(=O)O)c1ccc(F)cc1	-3	-1	14*	2	5	0	3	5
CC(=O)NC1=NN(C(C)=O)C(C)(c2ccc(C)o2)S1 (configuration not stated)	5	0	-2	0	0	.	.	.
Cc1cc(O)c(N=Cc2cc3c(cc2[N+](=O)[O-])OCO3)cc1C	0	3	19*	-2	0	6	-30	6
CSCc1ccc(C(=O)NC2CC(C)(C)Cc3c2cnn3-c2ccc(F)cc2)o1 (configuration not stated)	-5	-1	-7	1	2	.	.	.
Cc1ccc(S(=O)(=O)Nc2cc(C(C(=O)OC(C)C)C(=O)C(F)(F)F)c(O)c3ccccc23)c(C)c1 (configuration not stated)	10	2	14*	2	-5	1	-4	-1
O=C(NCc1cnc2ccccn12)C1CCC(=O)N(Cc2ccccc2F)C1 (configuration not stated)	6	-1	17*	-1	-1	0	2	-5
COc1nc(Nc2cccc(F)c2)nc(OC)n1	11	3	1	-3	-3	.	.	.
O=C(CN1CCN(c2ccccc2)CC1)NCc1ccc(F)cc1	-5	0	0	4	4	.	.	.
CC(C)=CC([C@]12C[C@H](CO)N[C@@H]1Nc1ccccc12)S(=O)(=O)c1ccccc1 (some centres not stated)	-5	.	-1	6	3	.	.	.
Cc1nnc(NC(=O)CC(C)c2ccccc2)s1 (configuration not stated)	-3	2	-2	2	1	.	.	.
CCN(C[C@H]1N[C@@](Cc2ccccc2)(C(=O)OC)[C@H]2C(=O)N(Cc3ccccc3)C(=O)[C@@H]12)S(=O)(=O)c1ccc(C(F)(F)F)cc1	10	0	25*	5	2	0	-2	-14
CC(C)(C)OC(=O)C[C@H]1C/C=C\C[C@@H](CC(=O)N[C@H](CO)Cc2ccccc2)C(=O)NC[C@H](c2ccccc2)OC1=O	-1	1	1	1	-8	.	.	.
CC(C)(C)OC(=O)C[C@H]1C/C=C\C[C@@H](CC(=O)NCCO)C(=O)NC[C@@H](c2ccccc2)OC1=O	4	6	76*	2	-2	0	1	-1
O=C(CCc1n[nH]c(=O)[nH]c1=O)N/N=C/c1ccco1	13	-1	15*	4	8	-1	4	5
SMILES	TDP2 absorb	Rin1-Abl PPI inh	LEDGF integ inh	MBD2 DNA inh	UHRF1 MBD2 ctr	IN multimer up	TRFRET interf	IN-LEDGF confirm
CC1=NN(c2cccc([N+](=O)[O-])c2)C(=O)C1	7	3	0	-1	-5	.	.	.
CC(=O)C1(C(=O)Nc2cc(C)cc(C)c2)CC(c2ccccn2)=NO1 (configuration not stated)	-10	.	-4	-1	4	.	.	.
Cc1[nH]c2ccccc2c1CC(=O)Nc1ccc(Oc2cccnc2)cc1	1	.	-2	0	-2	.	.	.
CC1(C)CC(=O)C2=C(C1)Oc1ncn(CCCn3ccnc3)c(=N)c1C2c1ccccc1 (configuration not stated)	6	4	88*	0	1	0	0	0
COc1ccc(-c2nnc(SCC(=O)NN=C/C=C\c3ccco3)n2-c2ccc(OC)cc2)cc1	3	.	5	5	-4	.	.	.
O=c1[nH]c(-c2ccccc2)nn1-c1ccc(Br)cc1Br	13	1	26*	2	-3	1	-4	5
Cc1cc(SCC(=O)c2ccc(O)c(O)c2)n2nc(C)c(-c3ccccc3)c2n1	-19	1	17*	-1	-3	0	2	12
CCc1ccc(Nc2ncc3c(n2)CC(C)CC3=O)cc1 (configuration not stated)	-10	4	-4	1	2	.	.	.
CC(C)CN1CCC1(C)C(=O)Nc1cc(-c2ccccc2)nn1C (configuration not stated)	0	-1	3	-4	-3	.	.	.
Cc1cc(C)c2c(N)c(S(=O)c3ccc(C(C)(C)C)cc3)sc2n1 (configuration not stated)	-5	1	36*	-1	1	1	-4	-4
CCCn1c(NC(=O)c2ccccc2)nc(Cc2ccccc2)c1Cc1ccccc1	-1	.	15*	2	0	2	-8	25*
N=C1S/C(=C\c2ccco2)C(=O)N1c1ccc2c(c1)OCO2	5	-1	15*	-1	2	4	-21	18*

Bioassay records from PubChem.
